# In ChEMBL document CHEMBL4513216, “Probing the Open Global Health Chemical Diversity Library for Multistage-Active Starting Points for Next-Generation Antimalarials” (ACS Infect Dis, 2020):
# Experiment: Toxicity liver stage against HepG2, at 10uM
# Type: cell-based
# Design: test concentration 10 uM, cell line HepG2-A16-CD81EGFP
# Conditions: human, HepG2-A16-CD81EGFP cells; read-out: INHIBITION
# How it was run: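 Uninfected HepG2-A16-CD81EGFP cells, 3 × 10^3 per well, 1536-well, plated on prespotted compound at 10 μM final, parasite-free screening media added to match infected plates; puromycin 10 μM positive, DMSO 0.5% negative; run in parallel with 48 h PbLuc assay at 37 °C, 5% CO2; viability by CellTiter-Glo luminescence, normalized to controls.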
row,SMILES,cytotoxicity at 10 µM
1,Cc1ccnc(NC(=O)CCNC(=O)c2ccccc2Cl)c1,-2.66%
2,CN(C)Cc1cc(CC2(NCc3ccc(C#N)cc3)COC2)no1,-5.96%
3,CN1CCN(c2ccc(NS(=O)(=O)c3ccc(Br)s3)cc2C(=O)O)CC1,-4.5%
4,COc1coc(C(=O)Nc2nc(-c3ccccn3)cs2)cc1=O,7.31%
5,Cc1nn(C)cc1C1SCC(=O)Nc2c1c(O)nn2C(C)C (stereo not drawn),1.04%
6,Cc1cccc(CS(=O)(=O)NCc2nn(C)c3c2COCC3)c1,-3.02%
7,COC(CNC(=O)c1cn(C)nn1)c1ccccc1C (stereo not drawn),-14.5%
8,CN(Cc1cccnc1)[C@@H]1CN(Cc2ccccn2)[C@@H]2CCCO[C@H]12,-0.0545%
9,COc1ccc(C(C)NC(=O)c2nn(C)c(C)c2Br)cc1 (stereo not drawn),9.18%
10,Clc1ccc2[nH]c3c(c2c1)CCCC3c1nn[nH]n1 (stereo not drawn),-4.13%
11,Cc1nn(C)cc1CN1CCc2nc3sccc3c(=O)n2CC1,-1.87%
12,CC(C)(C)C(=O)NCCc1cc(N2CCOCC2)nc(NC2CC2)n1,6.68%
13,CC(C)(C)Nc1c(C2CCN(C(=O)C(C)(C)C)CC2)nc2ccccn12,6.53%
14,CC1(C)O[C@@](C)([C@H]2CC3(CCN(c4cnccn4)CC3)CO2)CC[C@@H]1O,5.53%
15,CN(c1cccnn1)[C@@H]1CC[C@@H]2CN(Cc3cccc(C(=O)O)c3)C[C@@H]21,6.17%
16,Cn1nccc1C(=O)N1CCC(c2ncc(Cl)cc2S(C)(=O)=O)CC1,7.91%
17,Cc1cnc(CC2COCCN(C(=O)CN3CCCCC3)C2)cn1 (stereo not drawn),-3.22%
18,Cc1cc(-c2cnc(C(C)C)nc2CN(C)C(=O)c2ccccn2)on1,2.47%
19,COCCC(=O)N1CCCC(c2noc3nc(C)cc(C(F)(F)F)c23)C1 (stereo not drawn),-19.9%
20,CCc1c(C)nc(C2CCCN2C(=O)c2cc(C)no2)nc1O (stereo not drawn),-5.75%
21,CN(Cc1ccc(F)cc1)CC1(O)CCN(C(=O)c2cccn2C)C1 (stereo not drawn),-3.19%
22,Cc1noc(CN(Cc2ccco2)Cc2cccc3c2OCO3)n1,-2.51%

row,SMILES,cytotoxicity at 10 µM
1,CS(=O)(=O)NC1CCN(Cc2coc(-c3ccccc3)n2)CC1,-43.3%
2,CC(NCc1nnc2n1CCCC2)c1nc(C(C)(C)C)no1 (stereo not drawn),-39.2%
3,CSC1(CNC(=O)NCc2sccc2C)CCOCC1,-49.6%
4,CCOc1ccc(Cl)c(C(=O)NC(Cc2ccccc2)C(N)=O)n1 (stereo not drawn),15.4%
5,CCOc1ncccc1CNS(=O)(=O)c1ccc2c(c1)CCC2,13.3%
6,COc1ccc(CNC2CCc3ncnn3C2)cc1OCC1CC1 (stereo not drawn),-8.74%
7,COC(=O)c1ccc(N2CCN(C(=O)C3CCC3)C(C)C2)cc1 (stereo not drawn),-4.18%
8,COc1cc(C(=O)O)ccc1OCC(=O)NC(C)c1ccc(F)cc1 (stereo not drawn),-1.4%
9,Cc1cc(CN(Cc2ccccc2)CC(O)c2cccs2)on1 (stereo not drawn),5.29%
10,Cc1ccoc1C(=O)NCC(c1ccccc1Cl)N1CCOCC1 (stereo not drawn),8.21%
11,CC(Oc1ccccc1C(F)(F)F)C(=O)NCCCC(N)=O (stereo not drawn),-1.73%
12,Cc1cc(C)n(CCC(=O)N2CCCC(n3nc(C)nc3C)C2)n1 (stereo not drawn),-5.61%
13,CCNC(=O)NC(=O)C(C)N1CCCc2cc(OC)ccc2C1 (stereo not drawn),9.86%
14,COc1cc(F)c(S(=O)(=O)NCc2ccnc(N(C)C)n2)cc1OC,-147%
15,CC(NC(=O)Nc1nncs1)C(=O)NC1CCCC1 (stereo not drawn),-5.36%
16,Cc1nc(CNC(=O)NC2CCN(c3ncccc3Cl)C2)oc1C (stereo not drawn),2.93%
17,Cn1cnnc1C1CCCN1C(=O)Nc1cccc(OC(F)F)c1 (stereo not drawn),8.25%
18,Cc1cc(NC(=O)C(C)Nc2ccn(Cc3ccccn3)n2)on1 (stereo not drawn),-2.06%
19,O=C(O)CC1CN(S(=O)(=O)c2cccc(F)c2)c2ccccc21 (stereo not drawn),-4.17%
20,O=S(=O)(Cc1ccc(F)cc1)NCCc1nnc2n1CCC2,17.2%
21,CCOC(=O)CCNC(=O)c1cc(Cl)cc2cccnc12,15%
22,O=C(NCC1CCC2(CC1)OCCO2)c1cccc(-n2cccn2)c1,0.477%

row,SMILES,cytotoxicity at 10 µM
1,CS(=O)(=O)NC1CCc2[nH]c(=O)ccc2C1 (stereo not drawn),3.46%
2,O=C(c1ccnn1-c1ccc2ccccn12)N1CCCC1,-102%
3,Cn1nc(C#N)c2c1CN(C(=O)c1nc[nH]n1)CCC2,-100%
4,COc1cc(N2CCC3(C2)CN(c2cccnc2)C(=O)CN3C)ncn1 (stereo not drawn),-107%
5,CC(C)n1cnc(-c2nc(C(=O)NC3CC3)c3ccccn23)c1,-102%
6,CS(=O)(=O)NCc1noc2c1CN(C(=O)C1CC1)CC2,-107%
7,CN1CCN(Cc2cn3c(n2)CN(Cc2cccnc2)CC3)CC1,5.25%
8,CN1CC(=O)N(c2cccc(F)c2)CC12CCNC2 (stereo not drawn),6.23%
9,COc1ccccc1CCc1nc(CC2CCN(C)CC2)no1,7.71%
10,COc1ccc(CN(C)C2CCN(S(C)(=O)=O)CC2)c2cccnc12,98.9%
11,N#CC1(c2ccccc2)CCN(C(=O)C2CCCN(C(N)=O)C2)CC1 (stereo not drawn),-22.2%
12,CC[S+]([O-])CCc1nc(CC(C)C)nn1-c1ccc2c(c1)OCCO2 (stereo not drawn),4.24%
13,COCCc1ncc(CN2C[C@H](C3CC3)[C@@H](N)C2)cn1,-42%
14,C=C(C)COc1cccc(CNC(CC(C)C)c2ncnn2C)c1 (stereo not drawn),1.16%
15,CCC(C)N(Cc1cnc(NC(C)C)nc1)Cc1ccsc1 (stereo not drawn),3.84%
16,C[C@@H]1CN(C(=O)c2cc(Cn3cnc4ccccc43)on2)C[C@H](C)O1,1.69%
17,Cc1cccc2[nH]c(C3CCN(C(=O)c4ccc[nH]4)CC3)nc12,6.01%
18,CCC[C@H]1CN(S(C)(=O)=O)C[C@@H]1NC(=O)Cc1ccc(F)cc1C,-7.13%
19,COc1cccc(-c2nc3c([nH]2)CC(C)(C)CNC3=O)c1OC,-5.82%
20,CC(=O)NCCC(=O)N(C/C=C/c1ccccc1)CCO,4.1%
21,O=C(CCNCc1cc(O)c2cc(F)ccc2n1)N1CCCC1,-49.3%
22,CCc1ncc2c(n1)CN(C(=O)CNC(=O)c1ccccc1)C2,2.41%

row,SMILES,cytotoxicity at 10 µM
1,CCOc1ccc(Cc2c(O)nc(SC)n(-c3ccccc3)c2=O)cc1,4.04%
2,CNC(=O)[C@@H]1C[C@H](n2cc(-c3ccc(Cl)cc3)nn2)CN1,5.89%
3,CC(O)c1cn(CC2CCN(C(=O)c3cscn3)CC2)nn1 (stereo not drawn),1.83%
4,COc1cc2c(cc1OC)CN(Cc1ncccc1C(=O)O)CC2,5.31%
5,COCCNc1cc(-c2ccccc2C(=O)O)c2cc[nH]c2n1,2.13%
6,CN(C)c1ncnc2c1CCN(S(=O)(=O)c1ccccc1C(F)(F)F)C2,21.3%
7,Cc1nc(-c2cccc(N3CCC(N4CCCC4)CC3)c2)cs1,-17.2%
8,COc1ccc([C@@H]2CN(Cc3cccnc3N)C[C@H]2N(C)C)cc1,1.54%
9,CCn1ccnc1CN1CCC(Oc2ccccc2F)(C(=O)O)CC1,6.84%
10,COc1ccc(C(=O)n2nc(C)c(C)c2C)cc1,6.06%
11,NC(=O)COc1cccc(C(=O)Nc2cnc3n2CCCC3)c1,18.2%
12,O=C1O[C@@H]2CN(Cc3cccc(F)c3)C[C@@H]2N1CCCN1CCOCC1,-9.9%
13,CCNC(=O)C1CCN(Cn2nc(-c3ccc(F)cc3)oc2=O)CC1,-4.71%
14,Cc1nccn1-c1cc(CNC(=O)CC2CCCO2)ccn1 (stereo not drawn),0.491%
15,CCOc1ccc(C(=O)N2CCCC2c2cnn(C)c2)cn1 (stereo not drawn),-3.71%
16,CC(=O)NCCNC(=O)c1cnc(C(C)(C)C)s1,-2.17%
17,COCCN1CCC(CNC(=O)C2(c3cccc(Cl)c3)CC2)C1 (stereo not drawn),-6.63%
18,CCc1cnc(CN(C(C)=O)C2CCN(CC(=O)N3CCCC3)C2)o1 (stereo not drawn),-6.63%
19,Cc1ccccc1OCCN1CCN(Cc2cnn(CCO)c2)CC1,-17.9%
20,CCC(=O)N1CCN(C(=O)NCCOc2ccc3c(c2)CCC3)CC1,-7.57%
21,CCN(CC1CCOC1)C(=O)c1cccnc1N1CCOCC1 (stereo not drawn),-10.8%
22,CC(NC(=O)NCCCn1ccnc1)c1ccc2c(c1)OCCCO2 (stereo not drawn),-15.1%

row,SMILES,cytotoxicity at 10 µM
1,CC(NC(=O)NCCCN1CCCCCC1)c1nncn1C (stereo not drawn),-7.1%
2,CS(=O)(=O)N1CCC(C(=O)NCCNc2ncccn2)CC1,-8.11%
3,CCNc1cc2c(nn1)CCN(C(=O)c1ccc3cc[nH]c3c1)C2,-6.95%
4,Cc1nn(C)c(N2CCOCC2)c1CNCc1nccs1,-6.33%
5,O=C(N1CCC(Nc2cccnn2)CC1)C1(c2ccc(F)cc2)CC1,-12.8%
6,CCn1c(C)cc(C(=O)N2CCCC(c3nc(C)no3)C2)c1C (stereo not drawn),-3.39%
7,Cc1ccc(CN(CCCN2CCOCC2)Cc2cnn(C)c2)o1,-1.06%
8,O=C(C1CCOCC1)N1CCO[C@H]2[C@H](Oc3ccccn3)CC[C@@H]21,-99.6%
9,CN(C)CCN1CCOCC2(CCCN(C(=O)c3ccoc3)C2)C1 (stereo not drawn),4.87%
10,Fc1cnc(N2CCC3(CC2)CC(OCc2cccnc2)CO3)nc1 (stereo not drawn),2.25%
11,CCC1=N[C@@]2(CC[C@@H]3CN(CC4CC4)C[C@@H]32)C(=O)N1CC1CC1,5.39%
12,CCO[C@@H]1CO[C@@]2(CCCN(S(=O)(=O)c3cccnc3)C2)C1,-0.156%
13,Cc1ccc(CN2CC[C@H]3[C@H]2CC(=O)N3c2cccnc2)o1,5.67%
14,Cc1cccc(CN2CC3(CCN(C(=O)N(C)C)CC3)OCC2=O)n1,-3.88%
15,Fc1ccccc1CO[C@@H]1C[C@H]2CN(c3ncccn3)CCN2C1,1.09%
16,CC(=O)N1CCC2(CC1)CN(C(=O)[C@@H]1CSCN1)c1ccc(Cl)cc12,-1.91%
17,CCc1ncnc2c1CCN(CC(=O)N(C)C)CC2,-106%
18,Cc1cccc(CN2CCC3(CC2)CN(c2cccnc2)C(=O)CO3)n1,-96.1%
19,O=C(NCc1cccs1)[C@@H]1CC[C@@H]2[C@@H](CCN2CC2CCC2)O1,-10.2%
20,O=C(Nc1ccccc1)[C@H]1C[C@H]2CN(S(=O)(=O)C3CC3)C[C@@H]1O2,4.44%
